Only some compounds are listed: those with a hit (about 1.7% of all), similar ones and a draw of the others.
CaV13 FRET inh = Primary screen for inhibitors of IQ motif and Ca2+-dependent inactivation inhibitor domain binding in CACNA1D, Förster resonance energy transfer in living cells, …; HEK cells, CFP/YFP FRET ICDI-IQ, plate reader, 10 min; percent FRET-ratio fall versus neutral wells; inhibition, % at 12.3 µM; actives 0.098% (n = 340,000); AID 743397;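 active = mean replicate inhibition of at least 30% and at least 1% of replicates passing that level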;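 also: 0% = median of the neutral control wells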
Cneo AK release = causes C. neoformans cell lysis. actives 0.2% (n = 360,000). adenylate kinase release luminescence, 4 h; normalised: neutral wells 0, clomiphene wells 100. lysis activity, % at 15 µM;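 active = mean lysis activity across replicates of at least 80%, whatever share of replicates individually reach that level; inactive = mean lysis activity below 80%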
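Signal: Adenylate kinase release luminescence | Assay system: Log-phase Cryptococcus neoformans yeast cells | Input: Cells at 5 × 10^6 per mL | Buffer or medium: Fresh YPD growth medium | Compound: Single dose | Schedule: Static 4 h at 37 °C with compound, 1 h detection | Controls: Clomiphene | Read-out: Luminescence rise reflecting yeast cell lysis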
CFTR F508del cor = CFTR F508del correction in bronchial cells; CFBE cells, YFP halide quenching; stimulated with forskolin plus potentiator P3; % fluorescence drop versus neutral controls; activity (quench increase), % at 7.58 µM; actives 0.36% (n = 350,000); AID 720511;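 active = mean added fluorescence quench of at least 8% versus neutral control, with both replicates also reaching 8%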;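 also: cells transiently co-express mutant CFTR-F508del with the halide-sensitive YFP; corrector assay measuring rescue of mutant channel to the surface after 24 h compound exposure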
rRNA inh HTS = selective bacterial rRNA inhibition in E. coli. AID 720706. GFP signal change (wild-type ribosome), % (concentration not given with the values). E. coli WT GFP vs humanized-ribosome RFP mutants, fluorescence, 24 h; hits give low values; DMSO median 0, no signal -100. actives 1.6% (n = 350,000);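 active = significant combined selectivity score with lowered wild-type GFP, culture density cut under 30%, mutant RFP and density less affected; inactive = any of these conditions unmet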
* hit, by the source's call; / = no result given; + = active, no number; ! = not confirmed by another sample.

SMILES	CaV13 FRET inh	Cneo AK release	CFTR F508del cor	rRNA inh HTS
Clc1cccc(-c2noc3ncnc(Nc4ccc5c(c4)OCO5)c23)c1	-10.5	-2.0	-0.7	-21.6*
Cc1nc(-c2ccccc2)[nH]c(=O)c1Oc1ccc(Cl)cc1Cl	-21.5	2.4	0.5	/
COc1cccc(C(=O)Nc2ccc3c(c2)OC[C@H](C)N(CCc2ccccc2)C[C@@H](C)[C@@H](OC)CN(C)C3=O)c1	-7.2	55.6	1.2	-24.8*!
Cc1nn(-c2ccccc2)c(C)c1NC(=O)COc1ccc2ccccc2c1	-6.5	-1.3	-1.7	-19.6*
O=C(c1cc(-c2ccc(Br)cc2)nc2ccccc12)N1CCC1	-5.7	-7.1	0.2	-25.0*
O=C(c1ccc2c(c1)OCO2)N1CCCCN2[C@H](C1)[C@H](c1ccc(-c3ccccc3)cc1)[C@@H]2CO	/	4.7	-1.0	-28.1
COc1cccc(/C=N/NC(=O)CCc2ccccc2)c1	-6.8	-2.4	-1.9	-21.4*
O=[N+]([O-])c1cc(/C=N/NC(=S)Nc2ccccc2Cl)ccc1Cl	5.4	13.5	1.1	-8.8
COc1ccc(-c2cn3cc(C)ccc3n2)cc1F	-5.0	-10.8	0.7	-30.6*
COc1ccccc1Nc1cc(C(=O)NCc2cccnc2)c2ccccc2n1	-3.9	/	0.6	-9.4
Cc1nn(-c2ccccc2)cc1/C=N/NC(N)=S	-4.5	18.7	-1.2	-21.0*
COc1ccccc1C#Cc1ccc2c(c1)O[C@@H](CN(C)Cc1cccnc1)[C@@H](C)CN([C@@H](C)CO)S2(=O)=O	/	0.0	2.9	-5.7
COc1cccc(OCc2cc(C(=O)NCc3ccc4c(c3)OCO4)no2)c1	-6.2	-8.8	1.8	-32.5*
CCC(=O)Nc1ccc2c(c1)C(=O)N(C)C[C@H](OC)[C@H](C)CN(CC1CCCCC1)[C@@H](C)CO2	/	2.3	2.6	-0.8
Cc1nc(N)c(CC(Br)CBr)c(Cl)n1 (stereo not drawn)	-1.7	/	-4.4	-38.4*
CCC(C)n1c(=S)[nH]c2c(sc3ccc([N+](=O)[O-])cc32)c1=O (stereo not drawn)	-2.0	-5.8	0.8	-32.5*
COc1ccc(C#Cc2ccc3c(c2)[C@@H]2[C@@H](CCN2C(=O)c2cccc(F)c2)[C@@H](CO)N3)cc1	/	13.6	8.7*	1.5
CCN1CCN(c2ccc(S(=O)(=O)N3CCCCC3)cc2NC(=O)/C=C/c2cccc(OC)c2OC)CC1	-5.2	0.3	-2.3	-20.2*
CNC(=O)C[C@H]1CC[C@H]2[C@@H](COc3ccc(NC(=O)Nc4c(C)noc4C)cc3C(=O)N2C)O1	/	-0.5	1.4	-1.3
O=c1[nH]c(SCCOc2ccccc2F)nc2ccccc12	6.0	/	1.8	4.4
O=S(=O)(N[C@@H]1CC[C@@H](CCn2cc(-c3ccccn3)nn2)O[C@H]1CO)c1cccc(Cl)c1	/	1.3	2.2	-3.6
Cc1ccc2cc(C)c3nnc(SCC(=O)c4cccs4)n3c2c1C	-3.1	/	/	-38.8*
Cc1ccc(S(=O)(=O)N[C@@H]2CC[C@@H](CCNC(=O)C3CCC3)O[C@H]2CO)cc1	/	0.4	0.2	-1.0
COc1ccc2c3c(n(C)c2c1)[C@H](CO)N(S(C)(=O)=O)CC31CN(C(=O)C2CCCC2)C1	/	/	1.2	-1.4
COCCN1C=C(C(=O)OC)C(c2ccc(Cl)cc2)C(C(=O)OC)=C1	+	/	6.2	21.5
SMILES	CaV13 FRET inh	Cneo AK release	CFTR F508del cor	rRNA inh HTS
O=C(COC(=O)C12CC3CC(CC(Br)(C3)C1)C2)Nc1c(F)cccc1F	-14.7	0.0	-1.4	-26.6*
c1ccc(OCCSc2nnc3sc4ccccc4n23)cc1	-6.5	-2.8	-0.6	-41.0*
CO[C@H]1CC[C@H]2CCOc3ccc(C#N)cc3C(=O)N(C)CC3(CCCCC3)CC(=O)N(C)C[C@H]1O2	/	-1.2	/	4.6
C[C@H](CO)N1C[C@H](C)[C@@H](CN(C)Cc2ccc(F)cc2)OCc2ccccc2-c2c(n(C)c3ccccc23)C1=O	/	/	/	-26.9
CCOC(=O)CSc1c(-c2ccccc2)c2cc(Cl)ccc2[nH]c1=O	-3.6	0.5	-1.0	-1.9
CCOC(=O)C1=C2c3ccc4ccccc4c3CC(C)(C)N2C(=O)C1=O	-3.1	-2.1	1.0	-28.9*
Fc1ccc(-n2cc(-c3ccccc3)c3c(N4CCOCC4)ncnc32)cc1	-4.3	/	-1.2	-24.5*
OCCCc1cn(-c2ccccc2)c2ccccc12	-7.0	/	1.4	-39.3*
O=C(NCc1nc(-c2ccc(C(F)(F)F)cc2)no1)Nc1ccc(F)cc1F	-18.2	-0.7	-0.2	15.0
O=C(COC(=O)/C=C/c1ccc(OC(F)F)cc1)NC1CCCCCC1	-5.5	-1.1	2.3	-18.1*
COCCNC(=S)N(CCc1c(C)[nH]c2ccc(Cl)cc12)Cc1cccs1	3.6	-0.6	0.5	-22.4*
CCOc1ccc(C2=Nc3ccc(Br)cc3C(c3ccc(N4CCOCC4)cc3)=NN2)cc1	-4.8	/	/	/
CN(c1ccccc1)c1nc(N)c([N+](=O)[O-])c(N2CCCCC2)n1	10.1	/	-0.4	-25.4
Cc1nc(NCc2cccnc2)c2c3c(sc2n1)CCCC3	0.7	-3.7	12.2*	-21.5
COc1ccc(CCNC(=O)Nc2nc(C(N)COCc3ccccc3)cs2)cc1OC (stereo not drawn)	-6.4	-1.9	-1.5	-14.2*
Cc1cccc(NC(=O)Nc2ccc(S(N)(=O)=O)cc2)c1	-4.5	-2.4	1.2	-2.8
CC(C)n1cc(CN2CCCC(C(=O)Nc3cccc(-c4cc5ccccc5[nH]4)c3)C2)cn1 (stereo not drawn)	-6.9	-0.2	-0.2	-69.3
O=C(O)C[C@H]1C[C@@H]2c3cc(NC(=O)NC4CCCC4)ccc3O[C@@H]2[C@@H](CO)O1	/	2.3	1.2	-0.6
CCN1CCN(c2ncnc3c2c(-c2ccccc2)cn3-c2ccc(F)cc2)CC1	7.2	/	-2.2	7.0
CN(C)c1ccc(CNc2nc(-c3ccccc3)nn2S(C)(=O)=O)cc1	4.0	0.9	0.0	-23.5*
Cc1ccc(NC(=S)NC2CCSc3ccccc32)cc1 (stereo not drawn)	-0.9	7.7	-1.1	-44.3*
CN(C)CC(=O)Nc1ccc2c(c1)[C@@H]1C[C@H](CC(=O)NCc3ccccc3F)O[C@@H](CO)[C@@H]1O2	/	-0.9	-0.9	0.4
O=C1c2ccccc2NC(c2ccc(-c3cccc([N+](=O)[O-])c3)o2)N1O (stereo not drawn)	-3.0	/	/	-20.8*
COC(=O)c1cc(NC(=O)Nc2cccc(Cl)c2)ccc1Cl	-7.6	-1.5	1.6	-51.0*
O=C(C1CC1)N1CCCCN2[C@H](CO)[C@@H](c3ccc(C#CC4CC4)cc3)[C@@H]2C1	/	-2.4	-1.3	/
CSCCC(NS(=O)(=O)c1ccccc1)C(=O)OCc1cc(=O)oc2cc(O)ccc12 (stereo not drawn)	-1.3	2.7	-0.1	-22.5*
CC1C/C(=C/c2ccncc2)C(=O)/C(=C/c2ccncc2)C1 (stereo not drawn)	-6.8	1.5	-16.1	-22.2*
CCOc1ccc(S(=O)(=O)N(C)c2ccc(OCC(=O)Nc3ccc4[nH]c(=O)[nH]c4c3)cc2)cc1	/	-1.2	/	-31.6*

From PubChem
